Measurements: ChEMBL document CHEMBL1177650, “Synthesis, structural elucidation and in vitro antiparasitic activity against Trypanosoma cruzi and Leishmania chagasi parasites of novel tetrahydro-1-benzazepine derivatives” (Bioorg Med Chem, 2010)

Columns and labels:
[1] = Cytotoxicity against human THP1 cells after 72 hrs by MTT assay; format: cell-based; details: THP-1 cells
Procedure, shortened: (§1)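 Vero or transformed THP-1 cells incubated with compound (0.3–300 μM) 72 h at 37 °C, 5% CO2; untreated controls. MTT read-out, formazan OD at 580 nm; % cytotoxicity = 100 × (OD control − OD treated)/OD control. CC50/CC90 by sigmoidal regression; triplicates, repeated twice. DMSO stocks 100× concentrated, diluted in medium.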

[2] = Selectivity index, CC50 for human THP1 cells to IC50 for Leishmania chagasi MHOM/BR/74/PP75 promastigotes; format: functional, THP-1
Procedure, shortened: (§2)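 Selectivity index computed as CC50 in THP-1 cells divided by IC50 against the L. chagasi stage named in the line.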

Leishmania chagasi [3] = test: Antileishmanial activity against Leishmania chagasi MHOM/BR/74/PP75 amastigotes infected in human THP1 cells after 5 days by Giemsa staining; format: functional, organism-based; details: MHOM/BR/74/PP75, THP-1, 120 h
Procedure, shortened: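 THP-1 cells (RPMI, 5% hiSBF, 37 °C, 5% CO2) transformed, then infected 24 h with late-phase L. chagasi promastigotes at parasite:cell 10:1. Treated with compound dilutions (top 100 μM) 5 days at 37 °C, 5% CO2, medium changed once after 3 days. Infected cells counted per 300 cells on methanol-fixed Giemsa slides; IC50/IC90 by sigmoidal regression; triplicates, repeated twice.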

Leishmania chagasi [4] = test: Antileishmanial activity against Leishmania chagasi MHOM/BR/74/PP75 promastigotes after 72 hrs by haemocytometry; format: functional, organism-based; details: MHOM/BR/74/PP75, 72 h
Procedure, shortened: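 Late-phase L. chagasi promastigotes, grown at 28 °C in RPMI 1640 with hemin, HEPES and 10% hiSBF, exposed to threefold serial dilutions (0.3–100 μM) for 72 h at 28 °C; untreated controls. Growth inhibition from haemocytometer counts; IC50/IC90 by sigmoidal regression; triplicates, repeated twice.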

Trypanosoma cruzi [5] = test: Antitrypanosomal activity against Trypanosoma cruzi 320I01 amastigotes infected in african green monkey Vero cells after 5 days by Giemsa staining; format: functional, organism-based; details: 320I01, Vero, 120 h
Procedure, shortened: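 Vero cells (RPMI, 5% hiSBF, 37 °C, 5% CO2) infected 24 h with tissue-derived T. cruzi trypomastigotes at parasite:cell 10:1. Compound dilutions (top 100 μM) applied 5 days at 37 °C, 5% CO2, medium changed once at day 3. Infected cells scored per 300 cells on methanol-fixed Giemsa preparations; IC50/IC90 by sigmoidal regression; triplicates, two experiments.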

Trypanosoma cruzi [6] = test: Antitrypanosomal activity against Trypanosoma cruzi 320I01 epimastigotes after 72 hrs by haemocytometry; format: functional, organism-based; details: 320I01, 72 h
Procedure, shortened: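 Late-phase T. cruzi epimastigotes cultured in LIT medium with hiFCS at 28 °C; threefold serial dilutions (0.3–100 μM) for 72 h at 28 °C, untreated controls. Parasites counted in a haemocytometer; IC50/IC90 by sigmoidal regression; each concentration in triplicate, two experiments.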

[7] = Selectivity index, CC50 for african green monkey Vero cells to IC50 for Trypanosoma cruzi 320I01 epimastigote; format: functional
Procedure, shortened: (§3)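 Selectivity index computed as CC50 in Vero cells divided by IC50 against the T. cruzi stage named in the line.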

[8] = Cytotoxicity against african green monkey Vero cells after 72 hrs by MTT assay; format: cell-based; details: chlorocebus sabaeus; procedure, shortened: as §1
[9] = Selectivity index, CC50 for human THP1 cells to IC50 for Leishmania chagasi MHOM/BR/74/PP75 amastigotes; format: functional, THP-1; procedure, shortened: as §2
[10] = Selectivity index, CC50 for african green monkey Vero cells to IC50 for Trypanosoma cruzi 320I01 amastigotes; format: functional; procedure, shortened: as §3

| IC50 (Leishmania chagasi [3]) | IC90 (Leishmania chagasi [3]) | IC50 (Leishmania chagasi [4]) | IC90 (Leishmania chagasi [4]) | IC50 (Trypanosoma cruzi [5]) | IC90 (Trypanosoma cruzi [5]) | IC50 (Trypanosoma cruzi [6]) | IC90 (Trypanosoma cruzi [6]) | SMILES | CC50 at 72 h [1] | CC90 at 72 h [1] | Selectivity Index [2] | Selectivity Index [7] | CC50 at 72 h [8] | CC90 at 72 h [8] | Selectivity Index [9] | Selectivity Index [10] |
| --- | --- | --- | --- | --- | --- | --- | --- | --- | --- | --- | --- | --- | --- | --- | --- | --- |
| > 100 µM | > 100 µM | 25.1 µM | > 100 µM | > 100 µM | > 100 µM | 19.4 µM | 57.8 µM | Clc1ccccc1[C@@H]1C[C@@H]2Cc3ccccc3N1O2 (relative stereo) | 110 µM | 211 µM | 4.37 | 5.71 | 111 µM | > 300 µM | >1 | >1 |
| > 100 µM | > 100 µM | 52 µM | > 100 µM | > 100 µM | > 100 µM | 76.7 µM | > 100 µM | Cc1cccc([C@@H]2C[C@@H]3Cc4ccccc4N2O3)c1 (relative stereo) | > 300 µM | > 300 µM | >5 | >4 | > 300 µM | > 300 µM | >3 | >3 |
| > 100 µM | > 100 µM | 40.1 µM | 55.4 µM | > 100 µM | > 100 µM | 9 µM | 35.3 µM | Clc1ccc2c(c1)C[C@H]1C[C@@H](c3ccccc3)N2O1 (relative stereo) | > 300 µM | > 300 µM | >7 | >33 | > 300 µM | > 300 µM | >3 | >3 |
| > 100 µM | > 100 µM | 47.6 µM | > 100 µM | > 100 µM | > 100 µM | 7.68 µM | 54.1 µM | Fc1ccc2c(c1)C[C@H]1C[C@@H](c3ccccc3)N2O1 (relative stereo) | > 300 µM | > 300 µM | >6 | >39 | > 300 µM | > 300 µM | >3 | >3 |
| > 100 µM | > 100 µM | 38.3 µM | 67.5 µM | 45.4 µM | 66.8 µM | 34.2 µM | 89.4 µM | Clc1ccc([C@@H]2C[C@@H]3Cc4ccccc4N2O3)cc1 (relative stereo) | > 300 µM | > 300 µM | >7 | >8 | > 300 µM | > 300 µM | >3 | >6 |
| > 100 µM | > 100 µM | 49.1 µM | 70.7 µM | > 100 µM | > 100 µM | 45.8 µM | > 100 µM | Clc1cccc([C@@H]2C[C@@H]3Cc4ccccc4N2O3)c1 (relative stereo) | 134 µM | > 300 µM | 2.73 | >6 | > 300 µM | > 300 µM | >1 | >3 |
| > 100 µM | > 100 µM | 41.7 µM | 49.5 µM | 51.9 µM | > 100 µM | 14.3 µM | 30.4 µM | Cc1ccc2c(c1)C[C@H]1C[C@@H](c3ccccc3Cl)N2O1 (relative stereo) | 66.8 µM | 109 µM | 1.6 | 3.51 | 50.2 µM | > 300 µM | >0.66 | 0.96 |
| > 100 µM | > 100 µM | 51.3 µM | > 100 µM | > 100 µM | > 100 µM | 17.6 µM | 43.9 µM | Clc1ccc2c(c1)C[C@H]1C[C@@H](c3ccccc3Cl)N2O1 (relative stereo) | > 300 µM | > 300 µM | >5 | 6.17 | 109 µM | > 300 µM | >3 | >1 |
| > 100 µM | > 100 µM | 40.5 µM | 47 µM | 58.6 µM | 96.4 µM | > 100 µM | > 100 µM | Fc1ccccc1[C@@H]1C[C@@H]2Cc3ccccc3N1O2 (relative stereo) | 200 µM | > 300 µM | 4.93 | >3 | > 300 µM | > 300 µM | >2 | >5 |
| > 100 µM | > 100 µM | 99 µM | > 100 µM | 45.3 µM | 90 µM | 23.2 µM | 85.4 µM | Cc1ccc([C@@H]2C[C@@H]3Cc4cc(C)ccc4N2O3)cc1 (relative stereo) | 74 µM | 126 µM | 0.75 | 8.97 | 208 µM | > 300 µM | >0.74 | 4.6 |
| > 100 µM | > 100 µM | 33.2 µM | 50.1 µM | > 100 µM | > 100 µM | 15 µM | > 100 µM | Clc1ccc([C@@H]2C[C@@H]3Cc4cc(Cl)ccc4N2O3)cc1 (relative stereo) | > 300 µM | > 300 µM | >9 | >20 | > 300 µM | > 300 µM | >3 | >3 |
| > 100 µM | > 100 µM | > 100 µM | > 100 µM | > 100 µM | > 100 µM | > 100 µM | > 100 µM | Fc1ccc([C@@H]2C[C@@H]3Cc4ccccc4N2O3)cc1 (relative stereo) | 183 µM | > 300 µM | >1 | >3 | > 300 µM | > 300 µM | >1 | >3 |
| > 100 µM | > 100 µM | 54.7 µM | > 100 µM | > 100 µM | > 100 µM | > 100 µM | > 100 µM | COc1cccc([C@@H]2C[C@@H]3Cc4ccccc4N2O3)c1 (relative stereo) | > 300 µM | > 300 µM | >5 | >3 | > 300 µM | > 300 µM | >3 | >3 |
| > 95.4 µM | > 95.4 µM | 32.5 µM | 42.2 µM | 60.6 µM | > 95.4 µM | 30.1 µM | > 100 µM | Clc1ccc2c(c1)C[C@H]1C[C@@H](c3ccc(Br)cc3)N2O1 (relative stereo) | 236 µM | > 287 µM | 7.24 | >10 | > 300 µM | > 287 µM | >2 | >4 |
| > 100 µM | > 100 µM | 35.2 µM | 41.8 µM | 40.2 µM | 104 µM | 35.4 µM | 85.8 µM | Fc1ccc2c(c1)C[C@H]1C[C@@H](c3ccc(Cl)cc3)N2O1 (relative stereo) | > 300 µM | > 300 µM | >8 | >8 | > 300 µM | > 300 µM | >3 | >7 |
